# Measurements gathered from unrelated publications.
# Protocols differ between the studies behind these lines.
# Target: Phosphatidylinositol 5-phosphate 4-kinase type-2 gamma (PIP4K2C, Homo sapiens, UniProt Q8TBX8)
# One construct used (Q8TBX8 1-421): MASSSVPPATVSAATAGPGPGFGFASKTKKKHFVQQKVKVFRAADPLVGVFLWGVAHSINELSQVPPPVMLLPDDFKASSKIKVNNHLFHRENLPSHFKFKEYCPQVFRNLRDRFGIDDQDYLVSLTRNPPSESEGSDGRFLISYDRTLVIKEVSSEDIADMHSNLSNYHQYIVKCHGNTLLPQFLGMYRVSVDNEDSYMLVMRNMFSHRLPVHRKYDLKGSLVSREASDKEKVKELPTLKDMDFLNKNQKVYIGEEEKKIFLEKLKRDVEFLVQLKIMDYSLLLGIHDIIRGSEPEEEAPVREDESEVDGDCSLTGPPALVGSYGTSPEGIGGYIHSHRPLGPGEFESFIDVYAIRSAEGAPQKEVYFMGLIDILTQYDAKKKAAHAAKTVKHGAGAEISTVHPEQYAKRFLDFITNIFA
SMILES,effect on,technique,tested at,remaining binding [%]
CNC(=O)[C@@H]1CC[C@@H](n2c(-c3ccc4cnccc4c3)nc3ccc(C(=O)NCc4cccc(C(N)=O)c4)cc32)C1,binding,competition with immobilised ligand,1 µM,91
CC1CCCN1c1nccc(-c2cnn3ncccc23)n1 (stereo not shown),binding,,1 µM,100
O=C(Nc1c[nH]nc1C(=O)NC1CCNCC1)c1cc(F)cc(F)c1,binding,competition with immobilised ligand,1 µM,76
C[C@@H](c1ccc(-n2cnc3c(N)ncnc32)cc1)N1CCc2nn(C)c(Cc3ccccc3)c2C1=O,binding,competition with immobilised ligand,0.1 µM,96
Cn1cc(Cl)c2c(Oc3c(F)cc(Nc4cc(Cl)nc(N)n4)cc3F)ccnc21,cell-free assay,competition with immobilised ligand,0.1 µM,96
O=C(c1ccc(Nc2ncc(Cl)c(-c3cc4ccccc4s3)n2)cc1)N1CCC(N2CCCC2)CC1,binding,competition with immobilised ligand,1 µM,6.7
O=C(N1CCS(=O)(=O)CC1)N1C[C@H](c2ccc(OC(F)(F)F)cc2)C[C@H](c2nc(C3CC3)no2)C1,cell-free assay,competition with immobilised ligand,1 µM,96
CN(C)c1ncc(F)c(-c2cnn3ncccc23)n1,binding,,1 µM,95
Cc1cc(-n2nc(Cc3cc(F)cc(C(F)(F)F)c3)nc2C)ccc1C(N)=O,cell-free assay,competition with immobilised ligand,1 µM,100
FC(F)(F)Oc1cccc(-c2cnc3ccc(-c4ccncc4)nn23)c1,cell-free assay,competition with immobilised ligand,5 µM,32
COc1ncc2cc3ccccc3nc2c1C#N,cell-free assay,competition with immobilised ligand,5 µM,100
CCS(=O)(=O)c1cc2cc(C[C@](O)(CC(C)(C)c3ccc(F)cc3C(N)=O)C(F)(F)F)[nH]c2cn1,cell-free assay,competition with immobilised ligand,1 µM,100
O=C(c1ccc(Nc2nccc(-c3cc4ccccc4s3)n2)cc1)N1CCC(N2CCCC2)CC1,binding,competition with immobilised ligand,1 µM,1.4
F[C@@H]1CCN(c2nccc(-c3cnn4ncccc34)n2)C1,binding,,1 µM,100
Cc1cc(C)c(-n2ccn3nc(-c4cccnc4)cc23)cc1NC(=O)c1cc(C#N)cc(S(F)(F)(F)(F)F)c1,cell-free assay,competition with immobilised ligand,0.1 µM,89.9
C[C@H]1CCN(c2nccc(-c3cnn4ncccc34)n2)C1,binding,,1 µM,42
O=C(c1ccc(Nc2ncc(Cl)c(-c3ccc(Cl)s3)n2)cc1)N1CCC(N2CCCC2)CC1,binding,competition with immobilised ligand,1 µM,5.9
c1ccc(N2CCN(Cc3nc4ccccc4[nH]3)CC2)nc1,binding,competition with immobilised ligand,1 µM,86
N[C@H]1CCN(c2nccc(-c3cnn4ncccc34)n2)C1,binding,,1 µM,81
COc1cnc(Nc2cccc(S(N)(=O)=O)c2)nc1N1CCN(c2ccccc2)CC1,binding,competition with immobilised ligand,1 µM,95
CN(C)c1nccc(-c2cnn3ncccc23)n1,binding,,1 µM,100
Cc1nc(NC(=O)N2CCC[C@H]2C(N)=O)sc1-c1ccnc(C(C)(C)C(F)(F)F)c1,binding,competition with immobilised ligand,10 µM,100
